Most compounds without a hit are left out; they make up all but 3.7% or so of the library.
KCNQ1 pot – potentiates or activates the human KCNQ1 potassium channel; P51787; CHO-K1 KCNQ1, thallium flux FluxOR fluorescence; stronger effect = higher value; B-score at 10 µM; actives 0.35% (n = 310,000); AID 2648;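 active = fluorescence ratio B-score, a plate-corrected score, at least three library SD, with initial intensity B-score within 5 SD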
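Test system: CHO-K1 cells stably expressing KCNQ1 / Medium: assay buffer / Also added: depolarizing K+/Tl+ stimulus, K2SO4 and Tl2SO4 each 12.5 mM in 5x stock / Incubation: 90 min dye loading and 20 min compound exposure, both at room temperature / Signal: thallium influx via FluxOR fluorescence, kinetic imaging / Evaluation: B score of baseline-normalized fluorescence ratio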
hERG protect – hERG (human) protection from proarrhythmic block; CHO-hERG, FluxOR thallium flux, dofetilide IC70 present; activation (rescue from dofetilide block), less the hit threshold, % at 10 µM; actives 0.51% (n = 310,000);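 active = activation above the mean of controls blocked by dofetilide plus 5 SD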;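 also: thallium influx through hERG after potassium depolarization seen as dye fluorescence rise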
KCNK9 block – blocks the human KCNK9 two-pore domain potassium channel | HEK293 KCNK9, FluxOR thallium flux fluorescence; stronger effect = lower value | B-score at 10 µM | actives 1.2% (n = 310,000) | AID 488922;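 active = ratio B-score over 3 SD below the library mean, with starting fluorescence within 5 SD of its mean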;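 also: negative B-score means less thallium flux so channel inhibition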
KCNK3 block – human KCNK3 channel inhibition, primary screen; actives 0.84% (n = 340,000); O14649; B-score at 10 µM; CHO-KCNK3 thallium flux, FluxOR fluorescence; stronger effect = lower value;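 active = B-score under library mean minus 4 SD, starting fluorescence ratio at most library mean plus 5 SD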;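 also: more negative B-score means stronger inhibition of thallium flux through KCNK3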
KCNQ1 inh – human KCNQ1 channel inhibition; CHO-K1 KCNQ1, FluxOR thallium flux fluorescence; stronger effect = higher value; B-score at 10 µM; actives 1.3% (n = 310,000); P51787;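 active = compounds whose thallium flux B-score, printed positive for inhibition, exceeds three library SD while starting fluorescence stays within three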;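 also: channel opened by potassium depolarization with thallium stimulus after 20 min compound exposure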
Kir21 block – Kir2.1 (mouse) channel inhibition | P35561 | HEK293-Kir2.1, FluxOR thallium flux fluorescence; stronger effect = lower value | B-score at 10 µM | actives 0.85% (n = 310,000) | AID 1672;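 active = fluorescence ratio B-score at or below minus 3 SD of library scores, with starting-brightness B-score within 2 SD, cut at about -4.2 in these data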;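 also: channel flux triggered by added potassium and thallium sulfate stimulus; B-score of peak minus minimum fluorescence over baseline after thallium stimulus; more negative B-score means stronger Kir2.1 block with less thallium influx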
Target sequence (P35561 whole entry, looked up): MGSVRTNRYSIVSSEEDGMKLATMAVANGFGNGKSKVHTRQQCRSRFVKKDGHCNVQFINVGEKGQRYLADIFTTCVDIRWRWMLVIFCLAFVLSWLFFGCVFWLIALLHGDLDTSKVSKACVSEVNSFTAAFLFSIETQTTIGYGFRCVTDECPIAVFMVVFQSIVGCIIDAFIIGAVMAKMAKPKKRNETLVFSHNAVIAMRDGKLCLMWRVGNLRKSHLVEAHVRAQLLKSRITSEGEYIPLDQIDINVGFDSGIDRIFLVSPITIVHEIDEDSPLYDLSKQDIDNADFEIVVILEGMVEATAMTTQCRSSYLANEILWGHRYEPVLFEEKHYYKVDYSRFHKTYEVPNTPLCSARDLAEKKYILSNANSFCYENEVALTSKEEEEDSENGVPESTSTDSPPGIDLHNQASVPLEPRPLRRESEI
A number is an active result; n = inactive; x = no result given.

SMILES | KCNQ1 pot | hERG protect | KCNK9 block | KCNK3 block | KCNQ1 inh | Kir21 block
COc1ccc(OCC(=O)Nc2c(C(=O)N(CCN(C)C)Cc3ccco3)oc3ccccc23)cc1 | n | n | n | n | n | n
Nc1ccc(CCc2ccccn2)cc1 | x | x | x | n | x | x
O=C(COc1cccc(Cl)c1Cl)Nc1ccc2c(c1)CCC2 | n | n | n | n | n | n
O=C(CCC(=O)Nc1ccccc1Cl)NNC(=O)c1ccccc1[N+](=O)[O-] | n | n | n | n | n | n
CCN1/C(=C/c2ccc3cc(C)cc(C)c3[n+]2CC)Sc2cc(C)ccc21 | x | x | x | n | x | x
Cc1cccc(C(=O)Nc2ccc(C(=O)N3CCCCC3C)cc2)c1 (centres undefined) | n | n | -7.6 | n | n | n
COC(=O)c1c(C)nc(C)c(C(=O)OC)c1-c1cccs1 | n | 8.1 | n | n | n | n
O=C1S/C(=C\c2ccc(O)c([N+](=O)[O-])c2)C(=O)N1Cc1cccc([N+](=O)[O-])c1 | n | n | n | n | 11 | n
Cc1ccccc1CN1C[C@@H]2C[C@@H](c3cn[nH]c3-c3ccc(F)cc3)N3CCC[C@@]23C1=O | n | n | n | n | n | n
CCOc1ccccc1NS(=O)(=O)c1cn(C)nc1C | n | n | n | n | n | n
O=C(C1CCCN(S(=O)(=O)c2cccs2)C1)N1CCN(C2CCCCC2)CC1 (centres undefined) | n | n | n | n | n | n
CCC1C(=O)CC(c2ccccc2)NC1c1ccccc1 (centres undefined) | n | n | -6.6 | n | n | n
c1ccc2oc(-c3csc(N4CCOCC4)n3)cc2c1 | n | n | n | n | n | n
C/C(=N\Nc1nc(-c2ccccc2O)nc2ccccc12)c1ccccc1 | n | n | n | n | n | n
CCC(C(=O)Nc1cc(Cl)ccc1OC)c1ccccc1 (centres undefined) | n | n | -7.3 | n | n | n
Cc1[nH]n(-c2cccc3ccccc23)c(=O)c1/C=N/c1sc2c(c1C#N)CCC2 | 11 | n | n | n | n | n
CCOC(=O)CSc1c(-c2ccc(Cl)cc2)[nH]c2ccccc12 | n | n | n | n | n | n
CC(C)(C)c1cc(C(=O)NNc2ccc(OC(F)(F)F)cc2)n(Cc2ccccc2)n1 | n | n | -8.04 | n | n | n
Cn1c(=O)c2c(nc(NN=C3CCCCC3)n2C)n(C)c1=O | n | n | n | n | n | n
COc1ccc(NC(=S)NCCC(c2ccccc2)c2ccccc2)c(OC)c1 | 29 | n | n | n | n | n
C[C@H](CO)N1C[C@H](C)[C@@H](CN(C)CC2CCCCC2)Oc2ccc(NS(C)(=O)=O)cc2C1=O | x | x | x | n | x | x
Cc1ccc(-n2nc3c(N4CCC(C(=O)NCc5ccccc5C)CC4)nnc(C)c3c2C)cc1 | n | n | n | n | 7 | n
O=C(c1ccc(C(F)(F)F)cc1)N1CCC(=O)N(C(COCc2ccccc2)Cc2ccccc2)CC1 (centres undefined) | n | n | n | n | n | n
CCCCNCCOc1ccccc1-c1ccccc1 | n | n | n | n | n | -4.4
CCCCN(C)CC(O)Cn1cc(/C=C/C(=O)c2ccc(C)cc2)c2ccccc21 (centres undefined) | n | n | n | n | n | -5.2
SMILES | KCNQ1 pot | hERG protect | KCNK9 block | KCNK3 block | KCNQ1 inh | Kir21 block
Cc1cccc(-c2nnc(SCc3ccc(C#N)cc3)n2Cc2ccco2)c1 | n | n | n | n | n | -5.3
Cc1cc(Nc2ncc(Cl)cc2Cl)n(-c2ccccc2C)n1 | n | n | n | n | n | -4.8
CS(=O)(=O)c1ccc(NC(=O)CCN2C(=O)NC3(CCCC3)C2=O)cc1 | x | x | x | n | x | x
S=C(Nc1ccccc1Cl)NC1CCN(Cc2ccccc2)CC1 | n | n | n | n | n | -6.7
CC(NC(=O)c1ccc(Br)cc1)c1ccc2c(c1)CCCC2 (centres undefined) | n | 7.8 | n | n | n | n
COc1ccc(C(=O)NC(=S)N(C)C2CCCCC2)cc1Br | n | 6.2 | n | n | n | n
COCCCn1c(=S)[nH]c2sc3c(c2c1=O)CCCS3 | n | 18.6 | n | n | n | n
NCC(c1ccc(Cl)cc1Cl)c1c[nH]c2ccccc12 (centres undefined) | n | n | n | n | n | -8.7
CCOC(=O)C1(Cc2cccc(OC)c2)CCN(Cc2cccn2-c2nccs2)CC1 | n | n | n | n | n | n
COC(=O)c1ccc(C(=O)OC)c(NC(=S)N2CCN(C(=O)C3CCCO3)CC2)c1 (centres undefined) | n | n | n | n | n | n
CN(C)CCc1cc2c(c3c1ccc1ccccc13)OCO2 | n | n | n | n | n | -10.8
FC(F)(F)c1cc(-c2cccs2)nc2cc(-c3cccs3)nn12 | n | n | n | n | 6 | n
Cc1ccc(NC(=O)C(=O)NCC2CCCN2S(=O)(=O)c2cccs2)c(C)c1 (centres undefined) | n | n | n | n | n | n
COc1ccc(C(CC(=O)O)NC(=O)C(c2ccccc2)c2ccccc2)cc1 (centres undefined) | n | 10.9 | n | n | n | n
CCOC(=O)C(Cc1ccccc1)NC(=O)CCCC(=O)c1ccccc1 (centres undefined) | n | n | n | n | 8 | n
CCOC(=O)C1CCN(Cc2cccc(Oc3ccccc3)c2)CC1 | n | n | n | n | n | -6.1
CCc1nc(SCC(=O)NNC(=O)c2ccc(OC)cc2)c2ccccc2n1 | n | n | n | n | n | n
COc1cccc(CC(=O)OC(C)C(=O)Nc2ncc(Cl)cc2Cl)c1 (centres undefined) | n | n | n | n | n | -4.46
CC(=O)Nc1cc(=O)c2cccnc2[nH]1 | x | x | x | n | x | x
Cc1onc(-c2ccccc2Cl)c1C(=O)Nc1nnc(-c2ccc(Cl)cc2Cl)s1 | n | n | n | n | 8 | n
Cc1ccc(C(C)C)c(OCCCCN2CCNCC2)c1 | n | n | n | n | n | -6.1
COC(=O)C1=C(C)N(Cc2ccccc2)C(=NCCc2cccnc2)N[C@H]1c1ccc(Br)cc1 | x | x | x | n | x | x
c1cncc(CSc2nnc(-c3cccnc3)n2Cc2ccco2)c1 | n | n | n | x | n | n
COc1cc([N+](=O)[O-])ccc1NC(=O)NCC1CCN(Cc2ccc(Cl)cc2)CC1 | n | n | n | n | n | -5.58
O=C(CSc1nccc(=O)[nH]1)Nc1ccc(F)c([N+](=O)[O-])c1 | n | n | n | n | n | n
CCOc1cc(CNC2CCCC2)ccc1OCc1ccccc1Cl | n | n | n | n | n | -4.44
COC(C/C=C\C(=O)[C@@H](C)OCc1ccccc1)OC | n | n | n | x | n | n
COc1ccc(CCNC(=O)c2cc3ccccc3oc2=O)cc1 | n | 7.8 | n | n | n | n
O=C(Nc1ccccc1N1CCCCC1)c1ccc(Cl)cc1 | n | n | -6.7 | n | n | n
